According to ChEMBL document CHEMBL1146182, “Synthesis and cytotoxic evaluation of combretafurans, potential scaffolds for dual-action antitumoral agents” (J Med Chem, 2006):
Activity calls are given as the source filed them. The rule behind the calls is not given here.

Experiments:
SH-SY5Y [1] = experiment: Cell cycle arrest in SHSY5Y cells by accumulation at S phase after 4 hrs; assay type: functional, Homo sapiens
Tubulin (Homo sapiens) [2] = target: T1, Tubulin (Homo sapiens) (UniProt P68371+Q9H4B7+P0DPH7+P68366+Q13509+Q71U36+P04350+Q3ZCM7+P07437+P68363+Q9BQE3+Q6PEY2+Q13885+Q9BVA1+Q9BUF5); experiment: Inhibition of tubulin polymerization; assay type: protein-complex assay
Method in brief: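 Whole-cell (in vivo) tubulin polymerization assay in neuroblastoma cells. Cells are incubated overnight with a high inhibitor concentration. Proteins are then extracted in the presence of paclitaxel so that the tubulin polymerization state is frozen at extraction.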

SH-SY5Y [3] = experiment: Cell cycle arrest in SHSY5Y cells by accumulation at G1 phase after 8 hrs; assay type: functional, Homo sapiens
Tubulin (Homo sapiens) [4] = target: T1, Tubulin (Homo sapiens); experiment: Induction of tubulin depolymerization at 231 nM after 24 hrs; assay type: protein-complex assay
SH-SY5Y [5] = experiment: Cell cycle arrest in SHSY5Y cells by accumulation at G2 phase after 12 hrs; assay type: functional, Homo sapiens
SH-SY5Y [6] = experiment: Cell cycle arrest in SHSY5Y cells by accumulation at S phase after 8 hrs; assay type: functional, Homo sapiens
SH-SY5Y [7] = experiment: Cell cycle arrest in SHSY5Y cells by accumulation at S phase after 24 hrs; assay type: functional, Homo sapiens
SH-SY5Y [8] = experiment: Cytotoxicity against SHSY5Y cell line by MTT assay; assay type: functional, cell-based; details: Homo sapiens
SH-SY5Y [9] = experiment: Cell cycle arrest in SHSY5Y cells by accumulation at G1 phase after 4 hrs; assay type: functional, Homo sapiens
SH-SY5Y [10] = experiment: Cell cycle arrest in SHSY5Y cells by accumulation at G1 phase after 24 hrs; assay type: functional, Homo sapiens
SH-SY5Y [11] = experiment: Cell cycle arrest in SHSY5Y cells by accumulation at G2 phase after 8 hrs; assay type: functional, Homo sapiens
SH-SY5Y [12] = experiment: Cell cycle arrest in SHSY5Y cells by accumulation at G2 phase after 24 hrs; assay type: functional, Homo sapiens
SH-SY5Y [13] = experiment: Cell cycle arrest in SHSY5Y cells by accumulation at G2 phase after 4 hrs; assay type: functional, Homo sapiens
SH-SY5Y [14] = experiment: Cell cycle arrest in SHSY5Y cells by accumulation at S phase after 12 hrs; assay type: functional, Homo sapiens
SH-SY5Y [15] = experiment: Cell cycle arrest in SHSY5Y cells by accumulation at G1 phase after 12 hrs; assay type: functional, Homo sapiens
Tubulin (Homo sapiens) [16] = target: T1, Tubulin (Homo sapiens); experiment: Induction of tubulin depolymerization at 2.9 nM after 24 hrs; assay type: protein-complex assay
SH-SY5Y [17] = experiment: Cytotoxicity against SHSY5Y cell line upto 1 uM by MTT assay; assay type: functional, cell-based; details: Homo sapiens
Tubulin (Homo sapiens) [18] = target: T1, Tubulin (Homo sapiens); experiment: Induction of tubulin depolymerization at 35.8 nM after 24 hrs; assay type: protein-complex assay

Row | Compound | Activity (SH-SY5Y [1]) [%] | Activity (Tubulin (Homo sapiens) [2]) | Activity (SH-SY5Y [3]) [%] | Activity (Tubulin (Homo sapiens) [4]) | Activity (SH-SY5Y [5]) [%] | Activity (SH-SY5Y [6]) [%] | Activity (SH-SY5Y [7]) [%] | IC50 (SH-SY5Y [8]) [nM] | Activity (SH-SY5Y [9]) [%] | Activity (SH-SY5Y [10]) [%] | Activity (SH-SY5Y [11]) [%] | Activity (SH-SY5Y [12]) [%] | Activity (SH-SY5Y [13]) [%] | Activity (SH-SY5Y [14]) [%] | Activity (SH-SY5Y [15]) [%] | Activity (Tubulin (Homo sapiens) [16]) | Activity (SH-SY5Y [17]) | Activity (Tubulin (Homo sapiens) [18])
1 | COc1ccc(-c2c(-c3cc(OC)c(OC)c(OC)c3)coc2C=O)cc1 | 54 | Active | 93 | Active | 82 | 84 | 29 | 231 | 32 | 77 | 23 | 25 | 62 | 79 | 42 | – | – | –
2 | COc1ccc(-c2cocc2-c2cc(OC)c(OC)c(OC)c2)cc1[N+](=O)[O-] | – | Active | – | – | – | – | – | 245 | – | – | – | – | – | – | – | – | – | –
3 | COc1ccc(-c2cocc2-c2cc(OC)c(OC)c(OC)c2)cc1O | 53 | Active | 87 | – | 38 | 58 | 85 | 2.9 | 33 | 70 | 55 | 45 | 33 | 43 | 47 | Active | – | –
4 | COc1ccc(-c2c(-c3cc(OC)c(OC)c(OC)c3)coc2/C=N/NC(=O)CCCC(=O)O)cc1 | – | Active | – | – | – | – | – | 1670 | – | – | – | – | – | – | – | – | – | –
5 | COc1cc(-c2cocc2-c2ccc3c(c2)OCO3)cc(OC)c1OC | – | Active | – | – | – | – | – | – | – | – | – | – | – | – | – | – | inactive | –
6 | COc1ccc(/C=C\c2cc(OC)c(OC)c(OC)c2)cc1O [COMBRETASTATIN A4] | 49 | Active | 66 | – | 52 | 79 | 83 | 1.6 | 69 | 25 | 55 | 92 | 82 | 83 | 64 | – | – | –
7 | COc1ccc(-c2cocc2-c2cc(OC)c(OC)c(OC)c2)cc1 | – | – | – | – | – | – | – | 39 | – | – | – | – | – | – | – | – | – | –
8 | COc1ccc(-c2coc(C=O)c2-c2cc(OC)c(OC)c(OC)c2)cc1 | 54 | Active | 74 | – | 55 | 46 | 78 | 35.8 | 53 | 58 | 25 | 81 | 41 | 39 | 50 | – | – | inactive
9 | COc1ccc(-c2cocc2-c2cc(OC)c(OC)c(OC)c2)cc1N | – | Active | – | – | – | – | – | 5.1 | – | – | – | – | – | – | – | – | – | –
